ChEMBL document CHEMBL4732088, “Identification and optimization of piperlongumine analogues as potential antioxidant and anti-inflammatory agents via activation of Nrf2” (Eur J Med Chem, 2021)
Activity calls are given as the source filed them. No cut-off for these calls is given here.

How the values were obtained:
BV-2 = assay: Antiinflammatory activity in mouse BV2 cells transfected with Nrf2 siRNA assessed as reduction in LPS-induced NO production at 20 uM pretreated with compound followed by LPS stimulation for 18 hrs
PC-12 [1] = assay: Protection against 6-OHDA-induced mitochondrial dysfunction in rat PC12 cells assessed as change in mitochondrial membrane potential loss at 20 uM pretreated with compound followed by 6-OHDA addition by JC-1 staining based flow cytometry (reference value: 26.8 %); type: functional
How it was run: (§1)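 Mitochondrial membrane potential in PC12 cells pretreated with compound (5, 10, 20 μM), then exposed to H₂O₂ (200 μM) or 6-OHDA (150 μM). JC-1 staining, red-to-green fluorescence shift read by flow cytometry. Mean ± SD, n = 3.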

PC-12 [2] = assay: Protection against 6-OHDA-induced oxidative damage in rat PC12 cells assessed as intracellular ROS level by measuring mean fluorescence intensity at 10 uM pretreated with compound followed by 6-OHDA stimulation by DCFH-DA staining based flow cytometry (reference value: 26327.34); type: functional
PC-12 [3] = assay: Protection against H2O2-induced apoptosis in rat PC12 cells assessed as late apoptotic cells at 20 uM incubated for 24 hrs by annexin V FITC/propidium iodide staining based flow cytometry (reference value: 16.2 %); type: functional
PC-12 [4] = assay: Protection against H2O2-induced mitochondrial dysfunction in rat PC12 cells assessed as change in mitochondrial membrane potential loss at 10 uM pretreated with compound followed by H2O2 addition by JC-1 staining based flow cytometry (reference value: 21.3 %); type: functional
How it was run: as §1

PC-12 [5] = assay: Protection against H2O2-induced apoptosis in rat PC12 cells assessed as necrotic cells at 20 uM incubated for 24 hrs by annexin V FITC/propidium iodide staining based flow cytometry (reference value: 0.6 %); type: functional
PC-12 [6] = assay: Protection against 6-OHDA-induced apoptosis in rat PC12 cells assessed as early apoptotic cells at 5 uM incubated for 24 hrs by annexin V FITC/propidium iodide staining based flow cytometry (reference value: 19.2 %); type: functional
[7] = target: T1, Nuclear factor erythroid 2-related factor 2 (Rattus norvegicus) (UniProt O54968); assay: Activation of Nrf2 in rat PC12 cells assessed as increase in TrxR1 protein level after 24 hrs by Western blot analysis; type: cell-based; conditions: PC-12, filed as activator, dose 5-20 µM
T1 sequence (whole entry): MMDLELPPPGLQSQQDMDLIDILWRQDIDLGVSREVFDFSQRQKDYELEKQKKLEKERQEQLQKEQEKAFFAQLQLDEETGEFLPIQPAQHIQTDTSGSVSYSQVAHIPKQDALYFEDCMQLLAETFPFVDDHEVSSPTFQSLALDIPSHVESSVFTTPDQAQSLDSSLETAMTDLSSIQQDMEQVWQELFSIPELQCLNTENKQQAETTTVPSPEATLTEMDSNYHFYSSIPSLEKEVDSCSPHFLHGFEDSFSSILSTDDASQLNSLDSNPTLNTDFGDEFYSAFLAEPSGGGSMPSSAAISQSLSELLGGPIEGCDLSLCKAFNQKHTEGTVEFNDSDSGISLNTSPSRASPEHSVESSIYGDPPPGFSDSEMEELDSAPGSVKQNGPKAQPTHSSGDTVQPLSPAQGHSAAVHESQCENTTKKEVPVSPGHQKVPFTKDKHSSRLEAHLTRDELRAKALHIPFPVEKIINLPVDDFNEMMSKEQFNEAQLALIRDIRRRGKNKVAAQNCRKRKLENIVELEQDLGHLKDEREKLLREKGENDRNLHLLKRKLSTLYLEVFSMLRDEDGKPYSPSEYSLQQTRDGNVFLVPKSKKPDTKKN
How it was run: (§2)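 PC12 cells treated with compound for 24 h at rising concentrations; NQO1, HO-1, TrxR1, GCLM, GCLC protein detected by Western blot.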

[8] = target: T2, Nuclear factor erythroid 2-related factor 2 (Mus musculus) (UniProt Q60795); assay: Activation of Nrf2 in mouse BV2 cells assessed as upregulation of NQO-1 protein expression after 24 hrs by Western blot analysis; type: cell-based; conditions: BV-2, filed as activator, dose 5-20 µM
T2 sequence (whole entry): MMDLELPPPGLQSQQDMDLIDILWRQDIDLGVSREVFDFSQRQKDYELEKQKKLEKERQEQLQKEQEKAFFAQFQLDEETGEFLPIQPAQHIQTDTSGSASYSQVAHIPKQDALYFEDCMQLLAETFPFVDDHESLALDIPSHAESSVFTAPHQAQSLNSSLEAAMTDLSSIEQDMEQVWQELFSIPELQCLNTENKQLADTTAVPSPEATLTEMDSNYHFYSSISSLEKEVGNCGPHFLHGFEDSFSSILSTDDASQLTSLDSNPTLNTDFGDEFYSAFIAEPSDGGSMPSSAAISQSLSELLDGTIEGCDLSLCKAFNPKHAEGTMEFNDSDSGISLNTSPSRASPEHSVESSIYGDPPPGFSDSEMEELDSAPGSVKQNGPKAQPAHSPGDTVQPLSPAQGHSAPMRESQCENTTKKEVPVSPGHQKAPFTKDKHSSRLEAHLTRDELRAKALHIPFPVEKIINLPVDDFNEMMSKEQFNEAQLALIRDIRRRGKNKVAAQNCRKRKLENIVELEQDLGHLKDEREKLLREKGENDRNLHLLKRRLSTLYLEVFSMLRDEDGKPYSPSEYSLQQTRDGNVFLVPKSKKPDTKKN
How it was run: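 BV2 microglia exposed to compound for 24 h over a concentration series; Nrf2, NQO1, HO-1, TrxR1, GCLM and GCLC protein levels read by Western blot.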

PC-12 [9] = assay: Protection against H2O2-induced mitochondrial dysfunction in rat PC12 cells assessed as change in mitochondrial membrane potential at 20 uM pretreated with compound followed by H2O2 addition by JC-1 staining based flow cytometry (reference value: 78.7 %); type: functional
How it was run: as §1

PC-12 [10] = assay: Neuroprotective activity against H2O2-induced cell damage in rat PC12 cells assessed as cell viability at 20 uM after 24 hrs by MTT assay (reference value: 46 +/- 4.12 %); type: functional; conditions: read-out: Activity
[11] = target: T1, Nuclear factor erythroid 2-related factor 2 (Rattus norvegicus); assay: Activation of Nrf2 in rat PC12 cells assessed as increase in HO-1 protein level after 24 hrs by Western blot analysis; type: cell-based; conditions: PC-12, filed as activator, dose 5-20 µM
How it was run: as §2

PC-12 [12] = assay: Protection against 6-OHDA-induced apoptosis in rat PC12 cells assessed as viable cells at 20 uM incubated for 24 hrs by annexin V FITC/propidium iodide staining based flow cytometry (reference value: 72.0 %); type: functional; conditions: read-out: Activity
PC-12 [13] = assay: Protection against 6-OHDA-induced apoptosis in rat PC12 cells assessed as late apoptotic cells at 20 uM incubated for 24 hrs by annexin V FITC/propidium iodide staining based flow cytometry (reference value: 7.6 %); type: functional
PC-12 [14] = assay: Protection against H2O2-induced mitochondrial dysfunction in rat PC12 cells assessed as change in mitochondrial membrane potential at 5 uM pretreated with compound followed by H2O2 addition by JC-1 staining based flow cytometry (reference value: 78.7 %); type: functional
How it was run: as §1

PC-12 [15] = assay: Protection against 6-OHDA-induced mitochondrial dysfunction in rat PC12 cells assessed as change in mitochondrial membrane potential at 20 uM pretreated with compound followed by 6-OHDA addition by JC-1 staining based flow cytometry (reference value: 73.2 %); type: functional
How it was run: as §1

Question: `CCN(C)C(=O)N1CCN(C(=O)/C=C/c2ccc(F)cc2)C1=O` was tested. Which Activity (BV-2) did it give?
Answer: The Activity was “inactive”.

Question: What about the Activity (PC-12 [1]) of the same molecule?
Answer: Its Activity is 10.7%.

Question: What about the Flu intensity (PC-12 [2]) of the same molecule?
Answer: The Flu intensity was 12110.88.

Question: What about the Activity (PC-12 [3]) of the same molecule?
Answer: Its Activity is 3.7%.

Question: And the Activity (PC-12 [4])?
Answer: Its Activity is 9.7%.

Question: And the Activity (PC-12 [5])?
Answer: The Activity was 0.3%.

Question: What about the Activity (PC-12 [6]) of the same molecule?
Answer: Its Activity is 11.1%.

Question: And the Activity [7]?
Answer: Its Activity is “Dose-dependent effect”.

Question: What about the Activity [8] of the same molecule?
Answer: Its Activity is “Dose-dependent effect”.

Question: What about the Activity (PC-12 [9]) of the same molecule?
Answer: The Activity was 92.8%.

Question: And the viability at 20 µM (PC-12 [10])?
Answer: Its viability at 20 µM is 75%.

Question: What about the Activity [11] of the same molecule?
Answer: The Activity was “Dose-dependent effect”.

Question: And the viability at 20 µM (PC-12 [12])?
Answer: The viability at 20 µM was 89%.

Question: And the Activity (PC-12 [13])?
Answer: Its Activity is 5%.

Question: And the Activity (PC-12 [14])?
Answer: The Activity was 86.7%.

Question: What about the Activity (PC-12 [15]) of the same molecule?
Answer: The Activity was 89.3%.
